{"data": "Assay results from different studies", "AMY2": "Pancreatic alpha-amylase (AMY2, Sus scrofa, UniProt P00690)", "D14": "D14 (Arabidopsis thaliana, UniProt Q9SQR3)", "ATM": "Serine-protein kinase ATM (ATM, Homo sapiens, UniProt Q13315)"}
{"target": "AMY2", "test": "enzyme activity, inhibitor", "conditions": "50 µM, 30 min", "endpoint": "inhibition", "value": "70.2%", "Compound": "O=c1c(O)c(-c2ccc(O)c(O)c2)oc2c(Br)c(O)c(Br)c(O)c12"}
{"target": "D14", "test": "thermal stability, DSF", "conditions": "1 µM", "endpoint": "ΔTm", "value": "-0.035 °C", "Compound": "CC1=CC(O/C=C2/C(=O)OC3c4ccccc4CC23)OC1=O (racemic)"}
{"target": "Muscarinic acetylcholine receptor M2 (CHRM2, Homo sapiens, UniProt P08172)", "test": "cell-free assay", "conditions": "10 µM", "endpoint": "inhibition", "value": "-4%", "Compound": "Cc1cc(F)cc2c(CCC(=O)N[C@@H]3C(=O)NC[C@H]3O)c(-c3ccc(F)cc3)[nH]c12"}
{"target": "AMY2", "test": "enzyme activity, inhibitor", "conditions": "50 µM", "endpoint": "inhibition", "value": "12.8%", "Compound": "COc1cc(O)c2c(c1)O[C@H](c1ccccc1)CC2=O"}
{"target": "Serine/threonine-protein kinase 24 (STK24, Homo sapiens, UniProt Q9Y6E0)", "test": "binding, competition with immobilised ligand", "conditions": "0.5 µM", "endpoint": "remaining binding", "value": "97%", "Compound": "CCCCC(=O)Nc1ccc(-c2ccc3ncn(CCC)c(=O)c3c2)cn1"}
{"target": "AMY2", "test": "enzyme activity, inhibitor", "conditions": "50 µM, 30 min", "endpoint": "inhibition", "value": "68.2%", "Compound": "O=c1cc(-c2ccc(O)cc2)oc2c(Br)c(O)c(Br)c(O)c12"}
{"target": "Cyclin-dependent kinase 4 (CDK4, Homo sapiens, UniProt P11802)", "test": "binding, competition with immobilised ligand", "conditions": "1 µM", "endpoint": "remaining binding", "value": "100%", "Compound": "Cc1cc(S(=O)(=O)N[C@H]2CC[C@H](CN3CCN(c4ccc(C5CCC(=O)NC5=O)cc4F)CC3)CC2)ccc1Nc1ncc(C(F)(F)F)c(N2CCC[C@](C)(O)C2)n1 (stereo partly drawn)"}
{"target": "AMY2", "test": "enzyme activity, inhibitor", "conditions": "50 µM, 30 min", "endpoint": "inhibition", "value": "97.5%", "Compound": "O=c1cc(-c2ccc(O)c(O)c2)oc2cc(O)cc(O)c12"}
{"target": "Serine/threonine-protein kinase Nek7 (NEK7, Homo sapiens, UniProt Q8TDX7)", "test": "binding", "conditions": "0.1 µM", "endpoint": "remaining binding", "value": "40%", "Compound": "C1=C/COCc2cc(ccc2OCCN2CCCC2)Nc2nccc(n2)-c2cccc(c2)COC/1"}
{"target": "D14", "test": "thermal stability", "conditions": "20 µM", "endpoint": "ΔTm", "value": "4.65 °C", "Compound": "CC(=O)/C=C/C=C(C)/C=C/C1=C(C)CC(O)CC1(C)C (stereo in doubt)"}
{"target": "AMY2", "test": "enzyme activity, inhibitor", "conditions": "50 µM, 30 min", "endpoint": "inhibition", "value": "22.3%", "Compound": "O=c1cc(-c2ccccc2)oc2cc(O)cc(O)c12"}
{"target": "D14", "test": "thermal stability, DSF", "conditions": "1 µM", "endpoint": "ΔTm", "value": "0.28 °C", "Compound": "CC1=C(/C=C/C(C)=C/C=O)C(C)(C)C[C@H](O)C1"}
{"target": "Eukaryotic translation initiation factor 2-alpha kinase 3 (EIF2AK3, Homo sapiens, UniProt Q9NZJ5)", "test": "enzyme activity, inhibitor", "conditions": "0.2 µM", "endpoint": "inhibition", "value": "16.5%", "Compound": "C#Cc1cc(-c2cc(Nc3nc(N[C@@H](C)c4ccc(F)cn4)ncc3Cl)n[nH]2)ccc1C=O"}
{"target": "AMY2", "test": "enzyme activity, inhibitor", "conditions": "50 µM, 30 min", "endpoint": "inhibition", "value": "30.3%", "Compound": "COc1ccc([C@@H]2CC(=O)c3c(O)cc(O)cc3O2)cc1O"}
{"target": "D14", "test": "thermal stability, DSF", "conditions": "50 µM", "endpoint": "ΔTm", "value": "-3.82 °C", "Compound": "CC1=C(/C=C/C(C)=C/C=O)C(C)(C)CCC1"}
{"target": "ATM", "test": "binding, competition with immobilised ligand", "conditions": "1 µM", "endpoint": "remaining binding", "value": "94%", "Compound": "COc1ccc2oc(-c3ccc4nc(N)oc4c3)c/c(=N\\c3ccccc3NC(=O)CCN)c2c1"}
{"target": "D14", "test": "thermal stability, DSF", "conditions": "50 µM", "endpoint": "ΔTm", "value": "1.3 °C", "Compound": "CC(=O)/C=C/C=C(C)/C=C/C1=C(C)CCCC1(C)C"}
{"target": "ATM", "test": "cell-free assay, inhibitor", "conditions": "0.1 µM, lysate", "endpoint": "inhibition", "value": "6.43%", "Compound": "Cc1cc(O)c(-c2ccc([C@@H](C)CN(C)C)cc2)c2c1[nH]c(=O)c1sccc12"}
